T cell HTS = modulates CD8 T cell binding to vesicles | 2C CD8+ T cell-vesicle binding, flow cytometry; active compounds read low | response (vesicle binding), % at 7 µM | hit rate 0.068% among 330,000;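 active = response, share of CD8 T cells binding vesicles, and their 90th percentile fluorescence all below set limits, cut at about 80% in these data, passing the limit was not always enough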;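 note: values below 100% mean blocked vesicle binding to the CD8+ T cells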
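Incubation: binding step 1.5 h, 37 °C, antibody labelling 20 min, ice; system: murine 2C transgenic CD8+ T lymphocytes; technique: cytometric PE anti-B7-1 and Alexa647 anti-CD8 signals after 1% paraformaldehyde fixation; also added: QL9-charged Drosophila Ld/ICAM-1/B7-1 vesicles; control set: naked versus QL9-loaded vesicles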
Myeloid diff MLP = promotes myeloid progenitor differentiation | ER-HoxA9 myeloid progenitors, lysozyme-GFP differentiation, flow cytometry | calls only at 10 µM | hit rate 1% among 360,000 | AID 624256;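 active = normalized GFP-positive differentiation at or above the plate's own cutoff, the solvent-only control mean plus 3 SD; inconclusive = no clear call, values can overlap the other calls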;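 note: cells exposed to compound for four days before flow analysis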
CASP6 VEID inh = inhibitors of human caspase-6. inhibition, % at 12.5 µM. P55212. purified caspase-6, Z-VEID-R110 cleavage fluorescence. hit rate 0.53% among 350,000;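 active = mean inhibition across replicates at least about 35%, with every replicate also reaching that limit, limit read from the data; inconclusive = only one of the two criteria met; inactive = neither criterion met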;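 note: 0% = median of neutral control wells and 100% = no fluorescence left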
Target sequence (P55212 24-179 limits assumed): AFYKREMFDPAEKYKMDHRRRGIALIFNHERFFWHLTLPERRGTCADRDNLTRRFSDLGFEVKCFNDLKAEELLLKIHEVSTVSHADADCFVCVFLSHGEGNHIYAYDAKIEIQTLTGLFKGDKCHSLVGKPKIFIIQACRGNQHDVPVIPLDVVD
Target sequence (P55212 194-293 limits assumed): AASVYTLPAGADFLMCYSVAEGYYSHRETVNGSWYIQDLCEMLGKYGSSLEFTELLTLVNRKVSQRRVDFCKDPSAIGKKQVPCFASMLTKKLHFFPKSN
Vif inh = HIV Vif inhibition | HEK293T cells, Vif self-association by quenched fluorescence, imaging, 24 h | inhibition, % at 7.49 µM | hit rate 0.35% among 340,000; in the data active = inhibition above about 50%, passing the limit was not always enough; inconclusive = no clear call, values can overlap the other calls; inactive = below about 31%
* hit, by the source's call; i = inactive; ? = inconclusive; · = not tested or not shown; + = active, no number. Hits are enriched below; roughly 1.4% of the tested compounds scored in any of these assays.

SMILES | T cell HTS | Myeloid diff MLP | CASP6 VEID inh | Vif inh
CC=Cc1ccc2n(c1=O)C[C@@H]1[C@@H](CO)[C@H](C(=O)OC)[C@H]2N1CC1CCCC1 (mixture of isomers) | · | · | -1 | ·
O=C(O)c1ccccc1-c1ccc(C=C2C(=O)N(c3ccccc3)C(=S)N(c3ccccc3)C2=O)o1 | 640 | i | 37* | -3
O=C1NC(=O)N(c2ccccc2)C(=O)/C1=C\c1ccc([N+](=O)[O-])o1 | 749 | · | · | ·
COC(=O)C1=C(c2ccccc2OCc2ccccc2)C[C@@H]2CC[C@H]1N2C(=O)NC1CCN(Cc2ccccc2)CC1 | 303 | + | 1 | 0
Cc1cc(N(CCCl)CCCl)ccc1/C=N/N=C(\N)c1cnccn1 | 160 | i | -4 | -2
Cc1cc(/C=C2\C(=O)NC(=O)N(c3ccccc3)C2=O)c(C)n1-c1ccc(C(=O)O)c(Cl)c1 | 261 | i | 38* | -2
COC(=O)[C@@H]1[C@@H](CO)[C@@H]2Cn3c(ccc(C4=CCCCC4)c3=O)[C@H]1N2CC1CCCCC1 | · | · | 1 | ·
CCC(=O)N1[C@@H]2c3ccc(-c4ccc(F)cc4)c(=O)n3C[C@H]1[C@H](CO)[C@H]2C(=O)OC | · | · | 1 | ·
COC(=O)C1=C(c2cc3ccccc3s2)C[C@@H]2CC[C@H]1N2C(=O)NC1CC1 | 509 | i | · | -8
O=C(NC1(C(F)(F)F)Oc2ccc(Cl)cc2O1)N1CCC2(CC1)OCCO2 (configuration not stated) | 272 | i | · | 78*
O=c1[nH]c(=S)n(C2CC2)c(O)c1/C=N/Nc1ccccc1 | 372 | i | · | -12
COc1ccc2c(c1)C13CCN(C)C(C2)C1CCC1(C3)OCCO1 (configuration not stated) | · | i | -6 | 10
Nc1ccc2ccc3cccc[n+]3c2c1 | 452 | + | -63 | ·
CCNC(=O)C1OC(n2cnc3c(N)ncnc32)C(O)C1O (configuration not stated) | 60 | i | · | 51*
CCN1C(=O)NC(=O)/C(=C\c2cn(CC(=O)O)c3ccccc23)C1=O | 238 | · | · | ·
O=C(O)Cn1cc(/C=C2\C(=O)NC(=O)N(Cc3ccco3)C2=O)c2ccccc21 | 192 | i | 74* | -10
CCOC(=O)c1c(C)n(Cc2ccc(F)cc2)c2ccc(O)cc12 | 120 | i | 0 | -21
O=C1NC(=O)N(Cc2ccco2)C(=O)/C1=C/c1cccn1CCOc1ccccc1Cl | 259 | i | 58* | 1
O=[N+]([O-])c1ccc(C(c2ccc([N+](=O)[O-])cc2)c2ccc([N+](=O)[O-])cc2)cc1 | · | + | 0 | 8
COc1ccc(O)c2c(=O)c3c(OC)cc4c(c3oc12)C1C=COC1O4 (configuration not stated) | 427 | i | -1 | 73*
COC(=O)C1=C(c2ccc(F)cc2OCc2ccccc2)C[C@@H]2CC[C@H]1N2C(=O)NC1CCN(Cc2ccccc2)CC1 | 150 | i | 1 | -3
Cc1cc(N(CCCl)CCCl)ccc1C=Cc1ccncn1 | · | ? | -3 | 77*
O=C(Cc1cccnc1)N1CCCCN2[C@H](C1)[C@H](c1ccc(/C=C/c3ccccc3)cc1)[C@@H]2CO | · | · | -3 | ·
CC[C@H]1C=C(C(=O)N[C@@]2(C(=O)O)C[C@H]2CC)[C@H]2CCC(=O)[C@H]2C1 | · | · | -2 | ·
COc1ccc(OC(=O)N(C)C[C@H]2OCc3ccccc3-c3c(n(C)c4ccccc34)C(=O)N([C@H](C)CO)C[C@@H]2C)cc1 | · | · | 1 | ·
SMILES | T cell HTS | Myeloid diff MLP | CASP6 VEID inh | Vif inh
COC(=O)[C@@H]1[C@@H](CO)[C@@H]2Cn3c(ccc(-c4cccc(F)c4)c3=O)[C@H]1N2Cc1ccccc1 | · | · | 1 | ·
O=C(O)c1nn(Cc2ccc(Cl)cc2)c2ccccc12 | · | + | -2 | -1
CN1C(=O)C(=Cc2ccc(N3CCCCCC3)o2)C(=O)N(C)C1=S | 160 | + | · | 28
COC(=O)[C@@H]1[C@@H](CO)[C@@H]2Cn3c(ccc(-c4ccccc4F)c3=O)[C@H]1N2CC1CCCC1 | · | · | 0 | ·
Cc1ccc(OC(=O)N(C)C[C@@H]2OCc3ccccc3-c3c(n(C)c4ccccc34)C(=O)N([C@H](C)CO)C[C@@H]2C)cc1 | · | · | -4 | ·
CC(C)N1CC=C(c2c[nH]c3ccccc23)CC1 | 241 | + | · | ·
Cc1ccc(OC(=O)N(C)C[C@H]2OCc3ccccc3-c3c(n(C)c4ccccc34)C(=O)N([C@@H](C)CO)C[C@H]2C)cc1 | · | · | 2 | ·
O=c1[nH]c(=S)[nH]c(O)c1N=Nc1ccc2c(c1)OCO2 | 377 | i | -2 | 4
O=C1NC(=O)N(CCC2=CCCCC2)C(=O)/C1=C/c1cccs1 | 930 | i | 37* | -5
COc1ccc2c(c1)[C@@]13CCC=C[C@H]1[C@@H](C2)NCC3 | 430 | i | 2 | 61*
COc1ccc(OC(=O)N(C)C[C@@H]2OCc3ccccc3-c3c(n(C)c4ccccc34)C(=O)N([C@@H](C)CO)C[C@@H]2C)cc1 | · | · | 8 | ·
COc1cc(C2c3cc4c(cc3CC3COC(=O)C32)OCO4)cc(OC)c1O (configuration not stated) | · | ? | 1 | 60*
O=C1NC(=O)N(Cc2ccccc2)C(=O)/C1=C\c1ccco1 | i | i | 63* | -2
COc1ccc(OCCOc2cccc(C=C3C(=O)NC(=O)NC3=O)c2)cc1 | 251 | · | · | ·
Cc1ccc(S(=O)(=O)N2Cc3cnnn3-c3ccccc3C2C#N)cc1 (configuration not stated) | · | + | -2 | ·
CNC(=O)Oc1ccc2c(c1)C(=O)c1ccccc1CO2 | 316 | + | · | -8
O=C1C=C(N2CC2)c2ccccc2C1=O | · | i | 97* | -4
Cc1[nH]c2ccccc2c1CCCNC1CCCCC1 | 276 | + | · | -1
N#CC1c2ccccc2-n2nncc2CN1S(=O)(=O)c1ccc(Cl)cc1 (configuration not stated) | · | i | -3 | ·
COc1ccc(N2C(=O)/C(=C/c3ccc(C)o3)C(=O)NC2=S)c(OC)c1 | 183 | i | 38* | 2
COC(=O)[C@H]1[C@H](CO)[C@H]2Cn3c(ccc(-c4cccc(OC)c4)c3=O)[C@@H]1N2C(=O)c1ccccc1F | · | · | -2 | ·
CCN(CC)C(=O)c1ccc2c(c1)C1C=CCC1C(C(=O)O)N2 (configuration not stated) | 218 | i | 40* | -5
Cc1ccc(C(=O)N/C(=C\Cl)P(=O)(c2ccccc2)c2ccccc2)cc1 | 184 | i | 2 | 3
CN1C(=O)NC(=O)/C(=C/c2ccc([N+](=O)[O-])o2)C1=O | 357 | · | 56* | ·
CCCNC(=O)[C@H]1[C@H](CO)[C@H]2Cn3c(cccc3=O)[C@H]2N1CC | · | · | 7 | ·
O=C(Cc1ccccn1)N1CCCCN2[C@@H](CO)[C@@H](c3ccc(-c4ccccc4F)cc3)[C@@H]2C1 | · | · | -5 | ·
COC(=O)[C@H]1[C@H](CO)[C@H]2Cn3c(ccc(C4=CCCCC4)c3=O)[C@@H]1N2Cc1ccccc1OC | · | · | 0 | ·
